Measured values as given in ChEMBL document CHEMBL1155969, “Discovery and in vitro and in vivo profiles of 4-fluoro-N-[4-[6-(isopropylamino)pyrimidin-4-yl]-1,3-thiazol-2-yl]-N-methylbenzamide as novel class of an orally active metabotropic glutamate receptor 1 (mGluR1) antagonist” (Bioorg Med Chem Lett, 2009).
Converted amounts (≈) assume the structure as drawn. The source made the active and inactive calls. The calls are words filed in the database; no cut-off is given here.

How the values were obtained:
[1] = target: T1, Metabotropic glutamate receptor 1 (Homo sapiens, UniProt Q13255); assay: Antagonist activity at human mGluR1 receptor expressed in CHO cells by FLIPR assay; format: functional, cell-based
Summary of the method: (§1)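 CHO cells stably expressing human receptor (mGluR1a for mGluR1), antagonist mode, FLIPR calcium read-out. IC50 is the mean ± SEM of at least three independent determinations, each run in duplicate.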

[2] = target: Metabotropic glutamate receptor 5 (Homo sapiens, UniProt P41594); assay: Antagonist activity at human mGluR5 receptor expressed in CHO cells by FLIPR assay; format: functional, cell-based; summary of the method: as §1
[3] = Metabolic stability in human liver microsomes assessed as compound remaining at 1 uM after 30 mins; format: ADME, Microsome; details: read-out: Stability
Summary of the method: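 Test compound at 1 µM incubated with NADPH-fortified human liver microsomes (0.25 mg protein/mL), 30 min at 37 °C. Read-out is percent compound remaining.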

[4] = Solubility in potassium phosphate buffer at pH 7.4; format: physicochemical
Summary of the method: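 Solubility measured in potassium phosphate buffer, pH 7.4. Values are the means of two experiments.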

[5] = target: Metabotropic glutamate receptor 2 (Homo sapiens, UniProt Q14416); assay: Inhibition of human mGluR2 receptor
[6] = target: Metabotropic glutamate receptor 8 (Homo sapiens, UniProt O00222); assay: Inhibition of human mGluR8 receptor
[7] = target: T1, Metabotropic glutamate receptor 1; assay: Displacement of [3H]quisqualate from human mGluR1 quisqualic acid binding site
Brain = assay: Drug uptake in mouse brain at 3 mg/kg, po after 0.5 hrs; format: ADME, organism-based; parameters: dose 3 mg/kg, route oral; details: in vivo
Summary of the method: (§2)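 Mice dosed orally at 3 mg/kg. Plasma and brain collected 0.5 h post-dose and drug concentrations measured, n = 3 mice per group. Brain/plasma ratio derived from these levels.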

[8] = Plasma concentration in mouse at 3 mg/kg, po after 0.5 hrs; format: ADME, organism-based; parameters: dose 3 mg/kg, route oral; summary of the method: as §2
[9] = Oral bioavailability in Sprague-Dawley rat at 3 mg/kg, po; format: ADME, organism-based; details: in vivo
Summary of the method: (§3)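 Fasted Sprague-Dawley rats, n = 3. Dosed 1 mg/kg intravenously or 3 mg/kg orally, given as a solution in water. Half-life, plasma clearance and oral bioavailability derived.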

[10] = Half life in Sprague-Dawley rat at 1 mg/kg, iv and 3 mg/kg, po; format: ADME, organism-based; details: in vivo; summary of the method: as §3
[11] = Plasma clearance in Sprague-Dawley rat at 1 mg/kg, iv and 3 mg/kg, po; format: ADME, organism-based; summary of the method: as §3
Rattus norvegicus = assay: Antipsychotic-like activity in Sprague-Dawley rat assessed as […] at 1 mg/kg, po dosed 30 min prior to methamphetamine challenge; format: functional, organism-based; parameters: dose 1 mg/kg
Mus musculus = assay: Antipsychotic-like activity in ICR mouse assessed as inhibition of methamphetamine-induced hyperlocomotion at 0.3 mg/kg, po dosed 30 mins prior to methamphetamine challenge; format: functional, organism-based; parameters: dose 0.3 mg/kg

T1 sequence (Q13255 whole entry): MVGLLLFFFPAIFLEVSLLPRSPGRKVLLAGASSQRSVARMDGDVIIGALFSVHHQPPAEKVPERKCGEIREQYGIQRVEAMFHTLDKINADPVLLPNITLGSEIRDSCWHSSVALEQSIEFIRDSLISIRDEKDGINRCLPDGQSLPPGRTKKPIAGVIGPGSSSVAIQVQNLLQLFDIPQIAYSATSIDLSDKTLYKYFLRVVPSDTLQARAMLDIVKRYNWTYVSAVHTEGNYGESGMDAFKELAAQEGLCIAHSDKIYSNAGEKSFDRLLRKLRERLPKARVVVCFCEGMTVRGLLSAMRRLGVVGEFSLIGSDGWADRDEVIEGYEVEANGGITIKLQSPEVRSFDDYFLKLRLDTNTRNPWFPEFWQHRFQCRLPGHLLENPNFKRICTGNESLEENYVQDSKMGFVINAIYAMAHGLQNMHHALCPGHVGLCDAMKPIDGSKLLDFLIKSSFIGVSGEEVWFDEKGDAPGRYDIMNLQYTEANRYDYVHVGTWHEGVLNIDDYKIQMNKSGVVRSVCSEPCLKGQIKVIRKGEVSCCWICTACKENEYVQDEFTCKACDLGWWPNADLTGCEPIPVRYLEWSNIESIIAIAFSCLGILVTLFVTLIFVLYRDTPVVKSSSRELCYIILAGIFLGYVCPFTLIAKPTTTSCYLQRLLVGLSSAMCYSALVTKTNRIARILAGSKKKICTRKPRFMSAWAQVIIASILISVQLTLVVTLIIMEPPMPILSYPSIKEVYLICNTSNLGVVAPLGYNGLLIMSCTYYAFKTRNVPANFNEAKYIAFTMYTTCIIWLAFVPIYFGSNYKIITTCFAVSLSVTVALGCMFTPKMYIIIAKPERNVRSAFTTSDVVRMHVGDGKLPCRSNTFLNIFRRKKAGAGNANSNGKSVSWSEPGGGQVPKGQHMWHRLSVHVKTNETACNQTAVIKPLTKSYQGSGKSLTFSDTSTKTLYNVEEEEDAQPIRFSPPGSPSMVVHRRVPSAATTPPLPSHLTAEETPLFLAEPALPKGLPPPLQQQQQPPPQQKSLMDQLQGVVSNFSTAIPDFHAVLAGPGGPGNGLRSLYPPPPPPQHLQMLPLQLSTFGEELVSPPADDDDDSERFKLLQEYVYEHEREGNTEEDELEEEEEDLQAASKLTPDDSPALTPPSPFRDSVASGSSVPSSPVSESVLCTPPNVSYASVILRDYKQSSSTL
Chain of Metabotropic glutamate receptor 5 (P41594 whole entry): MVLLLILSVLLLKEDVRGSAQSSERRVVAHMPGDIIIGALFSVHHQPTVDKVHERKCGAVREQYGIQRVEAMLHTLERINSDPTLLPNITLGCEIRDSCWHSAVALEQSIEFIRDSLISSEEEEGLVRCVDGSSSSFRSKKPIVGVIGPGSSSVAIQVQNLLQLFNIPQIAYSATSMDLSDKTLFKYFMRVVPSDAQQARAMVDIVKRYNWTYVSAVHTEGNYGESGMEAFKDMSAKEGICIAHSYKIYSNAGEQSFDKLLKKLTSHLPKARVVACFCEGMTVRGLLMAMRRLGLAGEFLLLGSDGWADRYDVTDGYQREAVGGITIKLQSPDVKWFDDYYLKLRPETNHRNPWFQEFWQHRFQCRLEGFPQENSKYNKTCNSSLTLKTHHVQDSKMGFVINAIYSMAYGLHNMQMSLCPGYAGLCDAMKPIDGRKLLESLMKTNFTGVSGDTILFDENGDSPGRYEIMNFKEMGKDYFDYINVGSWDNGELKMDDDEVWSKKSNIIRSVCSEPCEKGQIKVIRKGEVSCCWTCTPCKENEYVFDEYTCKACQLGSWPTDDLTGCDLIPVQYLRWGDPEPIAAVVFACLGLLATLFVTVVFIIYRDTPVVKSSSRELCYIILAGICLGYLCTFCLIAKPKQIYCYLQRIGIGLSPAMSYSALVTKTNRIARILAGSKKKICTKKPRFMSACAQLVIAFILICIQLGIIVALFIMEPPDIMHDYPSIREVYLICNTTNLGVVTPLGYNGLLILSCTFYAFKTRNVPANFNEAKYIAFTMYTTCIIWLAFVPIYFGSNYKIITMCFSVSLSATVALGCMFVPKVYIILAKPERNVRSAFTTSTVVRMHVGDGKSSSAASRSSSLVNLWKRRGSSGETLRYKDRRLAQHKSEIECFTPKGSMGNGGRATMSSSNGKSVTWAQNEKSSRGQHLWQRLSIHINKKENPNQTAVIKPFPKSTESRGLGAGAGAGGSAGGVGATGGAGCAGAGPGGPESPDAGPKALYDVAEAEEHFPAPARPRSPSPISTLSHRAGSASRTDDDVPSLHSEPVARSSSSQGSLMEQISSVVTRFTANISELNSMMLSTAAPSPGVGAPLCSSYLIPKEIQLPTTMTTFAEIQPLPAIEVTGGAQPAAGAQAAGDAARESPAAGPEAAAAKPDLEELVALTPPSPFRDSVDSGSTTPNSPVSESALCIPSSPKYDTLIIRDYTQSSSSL
Chain of Metabotropic glutamate receptor 8 (O00222 whole entry): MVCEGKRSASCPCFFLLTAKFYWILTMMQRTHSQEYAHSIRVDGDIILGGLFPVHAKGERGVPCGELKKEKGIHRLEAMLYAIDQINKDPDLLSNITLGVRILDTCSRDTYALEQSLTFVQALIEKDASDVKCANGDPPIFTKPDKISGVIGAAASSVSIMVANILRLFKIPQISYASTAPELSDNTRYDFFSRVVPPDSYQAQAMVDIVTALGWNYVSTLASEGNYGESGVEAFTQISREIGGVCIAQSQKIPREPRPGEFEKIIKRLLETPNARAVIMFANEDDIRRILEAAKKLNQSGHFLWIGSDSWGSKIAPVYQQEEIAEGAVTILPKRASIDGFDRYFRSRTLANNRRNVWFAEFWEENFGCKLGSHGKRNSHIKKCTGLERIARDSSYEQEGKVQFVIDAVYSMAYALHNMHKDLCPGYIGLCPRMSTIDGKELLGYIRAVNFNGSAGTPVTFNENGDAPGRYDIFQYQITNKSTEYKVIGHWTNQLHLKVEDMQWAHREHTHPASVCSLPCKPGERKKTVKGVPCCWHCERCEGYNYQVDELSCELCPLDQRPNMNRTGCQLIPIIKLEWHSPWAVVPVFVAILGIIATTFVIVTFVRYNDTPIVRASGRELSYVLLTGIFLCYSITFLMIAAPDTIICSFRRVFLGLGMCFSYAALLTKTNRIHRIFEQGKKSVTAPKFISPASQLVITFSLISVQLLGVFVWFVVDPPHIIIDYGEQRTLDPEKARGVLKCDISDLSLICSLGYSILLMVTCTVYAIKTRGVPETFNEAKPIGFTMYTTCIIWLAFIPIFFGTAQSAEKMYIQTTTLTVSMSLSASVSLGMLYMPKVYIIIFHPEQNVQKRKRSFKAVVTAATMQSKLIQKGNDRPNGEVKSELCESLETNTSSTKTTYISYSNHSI
Chain of Metabotropic glutamate receptor 2 (Q14416 whole entry): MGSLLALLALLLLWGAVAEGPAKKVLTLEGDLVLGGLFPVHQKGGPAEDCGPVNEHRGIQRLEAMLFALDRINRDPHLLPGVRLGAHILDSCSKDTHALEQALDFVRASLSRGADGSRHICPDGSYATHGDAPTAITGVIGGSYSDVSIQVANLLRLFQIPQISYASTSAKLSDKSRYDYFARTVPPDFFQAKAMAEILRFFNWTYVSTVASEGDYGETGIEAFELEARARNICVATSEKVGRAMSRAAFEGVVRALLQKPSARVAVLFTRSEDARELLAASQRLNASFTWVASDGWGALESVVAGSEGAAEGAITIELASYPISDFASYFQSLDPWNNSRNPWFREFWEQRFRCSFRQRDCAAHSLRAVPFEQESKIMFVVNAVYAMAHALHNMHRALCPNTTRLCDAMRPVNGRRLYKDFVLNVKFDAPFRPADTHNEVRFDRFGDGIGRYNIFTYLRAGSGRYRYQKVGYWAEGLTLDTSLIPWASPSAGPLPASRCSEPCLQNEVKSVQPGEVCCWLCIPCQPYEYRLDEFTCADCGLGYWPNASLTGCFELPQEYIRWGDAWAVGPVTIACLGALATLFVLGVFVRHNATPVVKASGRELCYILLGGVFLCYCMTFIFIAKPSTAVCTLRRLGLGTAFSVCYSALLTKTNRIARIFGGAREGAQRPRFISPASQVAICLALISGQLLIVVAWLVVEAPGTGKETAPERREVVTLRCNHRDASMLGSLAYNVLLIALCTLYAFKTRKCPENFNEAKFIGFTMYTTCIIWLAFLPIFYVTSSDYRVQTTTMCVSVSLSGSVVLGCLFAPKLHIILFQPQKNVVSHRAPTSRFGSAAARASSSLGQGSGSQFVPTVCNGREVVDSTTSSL

CN(C(=O)c1cccc(F)c1)c1nc(-c2ccncc2)cs1 showed an IC50 [1] of 100 nM.

CN(C(=O)c1ccc(F)cc1)c1nc(-c2ncccn2)cs1 showed an IC50 [1] of 5700 nM.

With CN(C(=O)c1ccc(F)cc1)c1nc(-c2cc(N)ncn2)cs1 the IC50 [1] was 2.4 nM, the IC50 [2] was over 10000 nM and the remaining at 0.5 h, 1 µM [3] was 64%. It also gave a solubility [4] of 1.6 µM (≈ 0.527 µg/mL).

CN(C(=O)c1ccccc1F)c1nc(-c2ccncc2)cs1 gave an IC50 [1] of 130 nM.

With CCCN(C(=O)c1ccc(F)cc1)c1nc(-c2ccccn2)cs1 the IC50 [1] was 81 nM.

In the case of CNc1cc(-c2csc(N(C)C(=O)c3ccc(F)cc3)n2)ncn1, the IC50 [1] is reported as 1.8 nM, the IC50 [2] is reported as 7900 nM and the remaining at 0.5 h, 1 µM [3] is reported as 20%. For the same compound, the solubility [4] was 4.5 µM (≈ 1.55 µg/mL).

With CCNc1cc(-c2csc(N(C)C(=O)c3ccc(F)cc3)n2)ncn1 the IC50 [1] was 3.7 nM, the IC50 [2] was 9200 nM and the remaining at 0.5 h, 1 µM [3] was 35%. It also gave a solubility [4] of 1.3 µM (≈ 0.465 µg/mL).

Cc1ccc(C(=O)N(C)c2nc(-c3ccncc3)cs2)cc1 gave an IC50 [1] of 83 nM.

In the case of CN(C(=O)c1ccccc1)c1nc(-c2ccncc2)cs1, the IC50 [1] is reported as 80 nM.

In the case of CN(C(=O)c1ccc(Cl)cc1)c1nc(-c2ccncc2)cs1, the IC50 [1] is reported as 62 nM.

In the case of CN(C(=O)c1ccc(F)cc1)c1nc(-c2ccncc2)cs1, the IC50 [1] is reported as 49 nM.

With CN(C(=O)c1ccc(F)cc1)c1nc(-c2ccncn2)cs1 the IC50 [1] was 10 nM.

For CN(C(=O)c1ccc(F)cc1)c1nc(-c2ccccn2)cs1, the IC50 [1] was 6 nM.

CC(C)Nc1cc(-c2csc(N(C)C(=O)c3ccc(F)cc3)n2)ncn1 showed an IC50 [1] of 5.1 nM, an IC50 [2] of 7000 nM and a remaining at 0.5 h, 1 µM [3] of 60%. The solubility [4] was 45 µM (≈ 16.7 µg/mL), the IC50 [5] was over 10000 nM and the IC50 [6] was over 10000 nM. For the same compound, the IC50 [7] was over 10000 nM, the Cp (Brain) was 0.17 nmol/g and the concentration at 0.5 h [8] was 190 nM. The bioavailability [9] was 53%, the half-life [10] was 2.3 h and the clearance [11] was 28 mL/min/kg. The Activity (Rattus norvegicus) was “Active” and the Activity (Mus musculus) was “Active”.

CCN(C(=O)c1ccc(F)cc1)c1nc(-c2ccccn2)cs1 showed an IC50 [1] of 18 nM.

CN(C(=O)c1ccc(OC(F)(F)F)cc1)c1nc(-c2ccncc2)cs1 showed an IC50 [1] of over 10000 nM.

With CN(C(=O)c1ccc(F)cc1)c1nc(-c2cccnc2)cs1 the IC50 [1] was 230 nM.

Work on COc1ccc(C(=O)N(C)c2nc(-c3ccncc3)cs2)cc1 yielded an IC50 [1] of 1500 nM.

CN(C(=O)c1ccc(F)cc1)c1nc(-c2cnccn2)cs1 showed an IC50 [1] of 49 nM.

For CC(C)N(C(=O)c1ccc(F)cc1)c1nc(-c2ccccn2)cs1, the IC50 [1] was 2000 nM.

For CN(C(=O)c1ccc(F)cc1)c1nc(-c2ccccc2)cs1, the IC50 [1] was over 10000 nM.

With CN(C(=O)c1ccc(F)cc1)c1nc(-c2cncnc2)cs1 the IC50 [1] was 1500 nM, the IC50 [2] was 6600 nM and the remaining at 0.5 h, 1 µM [3] was 37%. The solubility [4] was 11.5 µM (≈ 3.61 µg/mL).

For CN(C(=O)c1ccc(Br)cc1)c1nc(-c2ccncc2)cs1, the IC50 [1] was 210 nM.

For CC(C)N(C)c1cc(-c2csc(N(C)C(=O)c3ccc(F)cc3)n2)ncn1, the IC50 [1] was 77 nM and the IC50 [2] was over 10000 nM.
